# In the library only some 4.5% were active in any assay of this set; here they are far more common.
# GPR7 antagonist – blocks human GPR7 receptor signaling. P48145. GPR7-expressing cells, fluorescence antagonist assay. inhibition, % at 4.4 µM. 290,000 compounds, 1.1% hits; in the data active = inhibition above about 16%, passing the limit was not always enough;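 note: cells stimulated with the agonist NPW; 0% = agonist with vehicle and 100% = vehicle without agonist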
# OX1R antag-1 – human HCRTR1 antagonism; O43613; CHO/OX1R cells, Fluo-8 calcium fluorescence, orexin A; 330,000 compounds, 0.43% hits; inhibition, % at 5 µM; AID 434989;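 active = inhibition above its plate's threshold, mean inhibition of all tested compounds on the plate plus 3 SD, cut at about 37% in these data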;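 note: 0% = orexin A challenge wells and 100% = SB-334867-A antagonist wells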
# Target sequence (O43613 whole entry, looked up): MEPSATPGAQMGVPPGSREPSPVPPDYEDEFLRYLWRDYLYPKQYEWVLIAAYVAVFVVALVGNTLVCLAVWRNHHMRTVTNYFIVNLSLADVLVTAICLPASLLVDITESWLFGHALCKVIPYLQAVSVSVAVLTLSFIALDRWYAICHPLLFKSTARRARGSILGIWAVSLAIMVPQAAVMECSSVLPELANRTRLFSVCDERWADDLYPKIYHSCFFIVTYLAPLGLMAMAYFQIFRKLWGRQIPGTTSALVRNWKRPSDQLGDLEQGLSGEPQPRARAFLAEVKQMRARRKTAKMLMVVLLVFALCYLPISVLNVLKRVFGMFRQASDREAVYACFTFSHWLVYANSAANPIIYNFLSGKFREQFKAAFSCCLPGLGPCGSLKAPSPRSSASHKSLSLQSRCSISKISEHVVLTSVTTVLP
# CHO parental Ca – signal in parental CHO cells, OX1R antagonist counter-screen; 330,000 compounds, 0.63% hits; parental CHO-K1, ATP-induced calcium, Fluo-8 fluorescence; inhibition, % at 5.6 µM;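 active = inhibition above that plate's mean sample inhibition plus 3 SD, cut at about 26% in these data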;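 note: 0% = ATP-challenged DMSO wells and 100% = DMSO wells without ATP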
#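 Measured by: calcium-sensitive Fluo-8 fluorescence / Test system: CHO parental line / Controls: ATP-challenged DMSO wells low, unchallenged DMSO wells high / Measure: % inhibition / Compound: single nominal dose of 5.6 µM per compound / Replicates: single well per compound, no replicates / Reagent: ATP as calcium-mobilizing challenge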
# TAAR1 antag – human TAAR1 antagonism | CHO RD-HGA16 TAAR1, Fluo-8 calcium fluorescence, antagonist | 360,000 compounds, 1.5% hits | Q96RJ0 | inhibition, % at 3 µM | AID 624466;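 active = inhibition above a per-plate cutoff, the mean inhibition of test compounds on that plate plus 3 SD, cut at about 49% in these data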;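 note: 0% = DMSO plus EC80 beta-PEA response and 100% = DMSO alone without agonist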
# Target sequence (Q96RJ0 whole entry, looked up): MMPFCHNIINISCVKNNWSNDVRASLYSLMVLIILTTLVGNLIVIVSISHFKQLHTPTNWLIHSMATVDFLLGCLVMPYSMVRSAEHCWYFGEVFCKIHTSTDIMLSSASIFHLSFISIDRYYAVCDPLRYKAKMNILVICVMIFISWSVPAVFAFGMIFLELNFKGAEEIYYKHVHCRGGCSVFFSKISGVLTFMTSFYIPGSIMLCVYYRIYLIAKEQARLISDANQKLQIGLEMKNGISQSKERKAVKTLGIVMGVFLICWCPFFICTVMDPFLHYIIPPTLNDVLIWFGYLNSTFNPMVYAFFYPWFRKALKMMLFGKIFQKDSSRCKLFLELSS
#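 Material: CHO RD-HGA16 cells bearing hTAAR1; compound dosing: one-point dosing, 3 µM nominal final; schedule: dye loading 75 min at 37 °C, then 30 min room temperature; measured by: calcium fluorescence with Fluo-8; control set: vehicle and agonist controls; replication: n of 1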
# TAAR1 ag – human TAAR1 agonism; CHO RD-HGA16 TAAR1, Fluo-8 calcium fluorescence; vehicle wells 0%, saturating PEA agonist 100%; activation, % at 3 µM; 360,000 compounds, 0.99% hits;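 active = activation above the mean activation of all test compounds in the run plus 3 SD, cut at about 38% in these data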
#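 Test system: RD-HGA16 (CHO) cells co-expressing Gα16 and hTAAR1 / Benchmarks: DMSO vehicle as 0%, PEA at EC100 as 100% / Repeats: no replicates (n 1) / Measure: % activation from peak over basal fluorescence ratio, DMSO-to-PEA scaled / Timing: 17-24 h plating, Fluo-8 75 min 37 °C, 30 min RT / Technique: kinetic Fluo-8 calcium fluorescence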
# OX1R antag-2 – antagonists of human orexin 1 receptor (OX1R); 330,000 compounds, 1.8% hits; OX1R-expressing cells, FRET antagonist read-out; O43613; inhibition, % at 6.6 µM; in the data active = inhibition mostly above about 38%, no sharp cut-off; inactive = mostly below about 40%;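 note: 0% = agonist challenge alone and 100% = reference antagonist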
# TAAR1 ag confirm – confirmation of human TAAR1 agonists. AID 651783. activation, % at 3 µM. 2,400 compounds, 82% hits. CHO RD-HGA16 TAAR1, Fluo-8 calcium fluorescence; scaled: DMSO 0%, maximal phenethylamine 100%. shares compounds with TAAR1 ag;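 active = activation above a cutoff set at the run's mean compound activation plus 3 SD, cut at about 39% in these data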
# Ga16 nonsel ag – nonselective agonist in parental cells, TAAR1 agonist counter-screen. shares compounds with TAAR1 ag. CHO-Ga16 parental, Fluo-8 calcium fluorescence; normalized to maximal ATP response, DMSO zero. activation, % at 3 µM. 2,400 compounds, 50% hits;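 active = activation above the run cutoff, the mean activation over all tested wells plus 3 SD, cut at about 12% in these data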;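 note: 0% = DMSO wells and 100% = maximal ATP response on the peak over basal ratio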
# TAAR1 desensitize – human TAAR1 agonist that also desensitizes the receptor. shares compounds with TAAR1 ag. CHO RD-HGA16 hTAAR1, Fluo-8 calcium, beta-PEA response inhibition. inhibition, % at 3 µM. 2,400 compounds, 46% hits;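 active = inhibition above the run cutoff, the mean inhibition of all test compounds plus 3 SD, cut at about 49% in these data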;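 note: beta-PEA stimulus applied at its EC80; loss of beta-PEA calcium signal after compound pretreatment read as receptor desensitization; 0% = DMSO with beta-PEA at EC80 and 100% = DMSO alone without agonist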
# Ga16 antag count – nonselective Ga16 antagonism, counter-screen. shares compounds with TAAR1 ag. CHO-Ga16 ATP-induced calcium, Fluo-8 fluorescence. inhibition, % at 3 µM. 2,400 compounds, 39% hits;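 active = inhibition above the plate's mean compound inhibition plus 3 SD, computed per plate, cut at about 22% in these data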;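 note: 0% = EC80 ATP with DMSO and 100% = DMSO wells without ATP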
# * marks the source's active call; other numbers are inactive results; x = no result given.
SMILES,GPR7 antagonist,OX1R antag-1,CHO parental Ca,TAAR1 antag,TAAR1 ag,OX1R antag-2,TAAR1 ag confirm,Ga16 nonsel ag,TAAR1 desensitize,Ga16 antag count
Cc1c(Cl)c([N+](=O)[O-])nn1Cc1ccc(C(=O)N/N=C\c2ccccn2)o1,-9.3,-19.6,19.7,-18.5,6.9,18.1,x,x,x,x
COc1cccc(Cn2cccc(NC(=O)NC3CCCCC3)c2=O)c1,-4.4,-28.6,-31.4,-8.4,50.8*,27.1,25.1,17.0*,-2.5,-0.3
COc1cc(C2c3cc4c(cc3OC(Nc3ccc(C(=O)O)cc3)C2C)OCO4)cc(OC)c1OC (stereo not drawn),x,x,x,-27.9,3.5,x,x,x,x,x
OC(c1cc(-c2ccc(C(F)(F)F)cc2)nc(C(F)(F)F)c1)C1CCCCN1 (stereo not drawn),42.0*,-2.4,8.5,48.3,81.9*,-15.9,81.6*,61.7*,69.1*,69.7*
Oc1ccc(/C=N/Nc2ccnc3cc(Cl)ccc23)cc1O,-17.1,-11.4,-7.1,65.3*,96.6*,5.2,106.1*,6.5,91.6*,0.8
S=C1NCCOc2ccccc21,x,x,x,-25.7,0.8,x,x,x,x,x
O=C1S/C(=C\c2ccc(N3CCOCC3)o2)C(=O)N1c1ccccc1,-6.1,-19.3,-3.8,82.9*,208.9*,16.2,140.4*,162.7*,81.6*,87.4*
CC1(C)CC[C@]2(C(=O)O)CC[C@]3(C)C(=CC[C@@H]4[C@@]5(C)CC[C@H](O[C@@H]6O[C@H](C(=O)O)[C@@H](O)[C@H](O[C@@H]7OC[C@H](O)[C@H](O)[C@H]7O)[C@H]6O)C(C)(C)[C@@H]5CC[C@]43C)[C@@H]2C1,x,110.8*,100.4*,109.3*,109.2*,33.6,83.9*,66.0*,104.5*,94.8*
O=C(/C=C/c1ccc(Cl)cc1)Nc1ccc(N2CCOCC2)cc1,-6.6,-19.6,-13.4,-8.1,0.2,19.6,x,x,x,x
CCOC(=O)c1cnn(-c2nc(SC)nc3sc4c(c23)CCCC4)c1N,-2.9,25.6,-3.0,83.9*,85.0*,11.6,13.3,14.6*,31.2,40.0*
COc1ccc2ccccc2c1-c1sc(Nc2ccccc2)n[n+]1-c1ccc(F)cc1,5.6,-9.7,-10.8,-11.7,64.0*,15.1,51.8*,25.4*,46.1,37.0*
Nc1ccccc1SSc1ccccc1N,-2.1,7.2,-0.7,15.6,45.8*,16.4,34.3,10.9,2.5,6.8
COc1ccccc1/C=C1\CCC(C2CCCC2)C1=O (stereo not drawn),-11.5,-32.6,-16.1,-19.2,4.4,8.3,x,x,x,x
COc1ccc(Oc2ccc3c(C(F)(F)F)cc(C(F)(F)F)nc3n2)cc1,-8.2,-24.1,-5.6,-8.9,-2.3,11.8,x,x,x,x
CN(CCc1ccccc1)c1cc2c(c3c1ccn3C)C1CCC2O1 (stereo not drawn),x,x,x,69.0*,77.8*,x,94.1*,1.9,78.5*,5.1
CC(C)NC(=O)N(C)C[C@@H]1OCc2cn(nn2)CCCC(=O)N([C@H](C)CO)C[C@H]1C,x,x,x,-1.0,0.6,x,x,x,x,x
Cc1nc2c(c(=O)c3ccccc3n2C)c(=O)n1C1CCCCCC1,8.0,-12.9,-30.4,-38.0,49.6*,8.8,56.4*,50.8*,6.6,1.2
CCc1ccc([C@@H]2CC=C(C(=O)O)[C@H](c3ccc(F)cc3)N2S(=O)(=O)c2ccc(C)cc2)cc1,x,-6.1,-15.7,32.9,9.1,16.4,x,x,x,x
C[C@@H]1CN([C@H](C)CO)C(=O)CCCn2nncc2CO[C@H]1CN(C)Cc1cccc2c1OCCCO2,x,x,x,2.8,3.2,x,x,x,x,x
Cc1ccc2nc(N=C(N)N)nc(C)c2c1,-12.3,-12.1,-6.1,9.2,-0.5,7.5,x,x,x,x
CC1=C/C(=C(/c2ccc(O)c(C)c2)c2ccccc2S(=O)(=O)O)C=CC1=O,x,-2.9,-1.2,-1.8,3.0,16.4,x,x,x,x
Cc1ccc(N(C)c2nc(N)nc(N)c2N=O)cc1,x,x,x,24.3,59.1*,x,53.4*,64.8*,35.0,37.1*
C=CCN1C(=O)CN=C1Nc1cccc(C)c1,-10.6,-17.0,-8.5,-10.5,11.9,9.2,x,x,x,x
CCOc1ccc(NC(=O)N2CCC(c3ccc(C)cc3)C2)cc1 (stereo not drawn),-4.1,-7.0,-8.3,38.1,51.0*,12.6,6.6,3.5,11.2,10.2
O=[N+]([O-])c1cccnc1N1CCOCC1,0.1,5.9,-0.3,10.2,5.0,9.8,x,x,x,x
SMILES,GPR7 antagonist,OX1R antag-1,CHO parental Ca,TAAR1 antag,TAAR1 ag,OX1R antag-2,TAAR1 ag confirm,Ga16 nonsel ag,TAAR1 desensitize,Ga16 antag count
Cc1c(Cl)cccc1-c1ccc(/C=N/n2cnnc2)o1,1.8,-7.9,-16.8,-18.9,47.5*,13.5,38.1*,19.4*,12.4,13.4
O=C(Cc1n[nH]c(=O)[nH]c1=O)N/N=C/c1cccc(O)c1,5.1,-27.6,1.1,-11.3,60.0*,17.5,59.7*,4.2,20.7,8.8
CC(C)CCN1C(Nc2ccccc2)=NC[C@@H]1Cc1ccccc1,19.1,-13.5,-22.2,2.3,7.7,22.2,x,x,x,x
CCCOc1ccc(C(=O)NC(=S)NNC(=O)c2c(-c3ccccc3)noc2C)cc1,-8.8,69.7*,39.3*,107.7*,176.1*,-3.3,140.7*,108.5*,101.3*,94.0*
COC(=O)[C@]12C[C@H](CC(=O)N3CCSCC3)C(=O)N(Cc3ccc4c(c3)OCO4)C1=C[C@H](C(C)(C)C)O[C@@H]2C,x,x,x,-16.4,-0.1,x,x,x,x,x
C[C@@H]1CNC(=O)c2c(C(=O)Nc3cccc(Cl)c3)ncn21,x,x,x,-4.8,5.3,x,x,x,x,x
CCOC(=O)[C@H]1[C@H]2COc3ccc(Br)cc3[C@@H]2N2C(=O)c3cc(OC)c(OC)cc3NC(=O)[C@@]12C,x,-10.9,-6.1,27.1,75.8*,25.1,100.5*,43.7*,27.7,7.5
Cc1cccc(C(=O)NC(=S)NNC(=O)Cc2ccccc2)c1,-16.7,0.9,10.8,64.1*,119.1*,10.9,121.1*,88.9*,74.1*,44.7*
c1ccc(CC2=NCCN2)cc1,-9.9,-2.7,3.3,63.3*,75.0*,9.1,91.6*,-0.3,76.1*,6.3
Cc1ccc(S(=O)(=O)N2C[C@H]3C(=O)C[C@@H](c4ccccc4)N(S(=O)(=O)c4ccccc4)[C@H]3C[C@H]2c2ccccc2)cc1,x,x,x,-15.8,0.6,x,x,x,x,x
C=C(C)CN(CC)C(=O)COc1ccc(S(=O)(=O)Nc2ccc(OC)cc2)cc1,8.4,1.9,-4.1,14.2,63.0*,9.4,59.1*,30.0*,23.3,22.2*
O=C(Nc1ccncc1)Nc1cccc(Cl)c1,9.7,3.8,22.5,33.9,59.1*,6.2,85.6*,15.7*,52.5*,19.4
CC(=O)Oc1ccc(CN2C(=O)C(CCc3ccccc3)ON=C2c2cnccn2)cc1 (stereo not drawn),x,x,x,25.1,10.3,x,x,x,x,x
